Only some compounds are listed: those with a hit (about 3.5% of all), similar ones and a draw of the others.
FXIIa inh 1536 – factor XIIa (human) inhibition; hit rate 0.3% among 220,000; purified FXIIa, Boc-QGR-AMC fluorogenic substrate, 2 h; inhibition, % at 5 µM; P00748; in the data active = inhibition above about 40%
thrombin 1536 – thrombin (human) inhibition | P00734 | alpha-thrombin, Boc-VPR-AMC fluorogenic substrate cleavage | inhibition, % at 5 µM | hit rate 0.26% among 220,000;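 active = inhibition at or above 40%; inactive = inhibition below 40%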
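signal = AMC fluorescence, 355/460 nm | material = human alpha-thrombin enzyme | control set = enzyme without compound as high, wells lacking enzyme as low | times = reaction at room temperature | read-out basis = percent inhibition scaled between no-compound controls and no-enzyme blanks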
KLK5 inh – blocks human kallikrein 5 protease activity; inhibition, % at 5 µM; Q9Y337; hit rate 0.59% among 210,000; recombinant hK5, fluorogenic AMC substrate cleavage;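 active = inhibition of 40% or more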
FXIa inh 1536 – inhibitors of human coagulation factor XIa; P03951; purified FXIa, Boc-Glu-Ala-Arg-AMC fluorogenic substrate; inhibition, % at 5 µM; hit rate 0.14% among 220,000; AID 798;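 active = inhibition of at least 40%; inactive = inhibition below 40%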;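 note: fluorescence of freed AMC excited at 355 nm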
Target sequence (P03951 19-387 limits assumed): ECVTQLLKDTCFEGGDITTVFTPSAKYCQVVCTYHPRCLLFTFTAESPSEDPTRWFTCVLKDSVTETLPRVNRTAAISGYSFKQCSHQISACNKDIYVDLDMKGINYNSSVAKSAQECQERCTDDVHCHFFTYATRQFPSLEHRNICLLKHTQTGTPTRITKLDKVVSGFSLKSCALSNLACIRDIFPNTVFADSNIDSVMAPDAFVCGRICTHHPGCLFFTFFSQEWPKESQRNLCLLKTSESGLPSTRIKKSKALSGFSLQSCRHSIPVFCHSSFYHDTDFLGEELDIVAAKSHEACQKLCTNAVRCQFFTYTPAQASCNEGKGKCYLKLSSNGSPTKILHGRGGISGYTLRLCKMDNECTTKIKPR
Target sequence (P03951 388-625 limits assumed): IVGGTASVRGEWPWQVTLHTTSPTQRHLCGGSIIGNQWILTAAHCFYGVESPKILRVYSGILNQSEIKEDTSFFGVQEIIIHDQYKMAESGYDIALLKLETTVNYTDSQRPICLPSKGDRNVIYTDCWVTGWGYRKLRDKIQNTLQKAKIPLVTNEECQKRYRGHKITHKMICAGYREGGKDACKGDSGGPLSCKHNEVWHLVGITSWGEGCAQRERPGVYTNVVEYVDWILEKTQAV
AHR act – activates the human aryl hydrocarbon receptor | AHR-responsive luciferase reporter cells, luminescence | activation, % at 5 µM | hit rate 2.5% among 320,000 | AID 2796; in the data active = activation above about 47%
STAT3 activator – increases IL-6 driven STAT3 reporter signal | U3A cells, IL-6 STAT3-luciferase reporter, luminescence; 100% = signal with IL-6 EC80 alone | activation (% of control), % at 5.6 µM | hit rate 0.91% among 190,000 | AID 871;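 active = activation above the screen-wide mean of compound activation plus 3 SD, cut at about 130% in these data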
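Assay system – human STAT1-deficient U3A cells with stable STAT3-luciferase reporter · Also added – IL-6 (33 ng/mL) · Schedule – compound 1 h, then IL-6 6 h at 37 °C · Technique – reporter luminescence signal · Evaluation – % activation versus median of IL-6-stimulated wells · Benchmarks – IL-6-only wells as 100% reference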
Each line names hits and unclear results; the compound was inactive in the other large screens.

Cc1[nH]n(-c2ccccc2)c(=O)c1N=Nc1c(Cl)cccc1Cl	none (no result: FXIIa inh 1536, thrombin 1536, KLK5 inh, FXIa inh 1536, STAT3 activator)
COc1ccc(NC(=O)Nc2cc3oc4ccccc4c3cc2OC)cc1	AHR act 73.6
COc1cc(/C=N/NC(=O)C(=O)Nc2ccccn2)ccc1O	KLK5 inh 70
COc1cccc(CNS(=O)(=O)c2ccc3c(c2)C(C)(C)C(=O)N3C)c1	none (no result: FXIIa inh 1536, thrombin 1536, KLK5 inh, FXIa inh 1536, STAT3 activator)
CCn1c(=N)n(CC(=O)c2ccc(Br)s2)c2ccccc21	AHR act 48 (no result: STAT3 activator)
COc1ccc2nc3ccccc3nc2c1N	FXIIa inh 1536 44 (no result: STAT3 activator)
Cc1cc(Br)ccc1NC(=O)c1ccc(-n2cncn2)c([N+](=O)[O-])c1	AHR act 66 (no result: FXIIa inh 1536, thrombin 1536, KLK5 inh, FXIa inh 1536, STAT3 activator)
Fc1ccc(Nc2ncnc3sc4c(c23)CCC4)cc1F	AHR act 49
Cc1ccc(NC(=O)C2CCCN(c3cnccn3)C2)c(C)c1 (stereo unspecified)	AHR act 47 (no result: FXIIa inh 1536, thrombin 1536, KLK5 inh, FXIa inh 1536, STAT3 activator)
COc1nc(C)nc(NC(=O)NS(=O)(=O)c2ccc(C)cc2)n1	none
CC(C)CC(=O)NC(NCC1CCCO1)C(Cl)(Cl)Cl (stereo unspecified)	none
CCCNC(=O)C1CC(c2ccc(C(F)(F)F)cc2)=NO1 (stereo unspecified)	FXIa inh 1536 101.9 (no result: STAT3 activator)
CCC(=O)c1ccc(SC(=O)N(C)C)cc1O	none (no result: STAT3 activator)
COc1ccc(C(=O)Nn2c(SCc3ccc([N+](=O)[O-])cc3)nc3ccccc3c2=O)cc1	none
Brc1ccc(Nc2ncnc3[nH]ncc23)cc1	none (no result: STAT3 activator)
NC(=O)c1cc([N+](=O)[O-])c(Cl)cc1NCc1ccccn1	AHR act 67 (no result: FXIIa inh 1536, thrombin 1536, KLK5 inh, FXIa inh 1536, STAT3 activator)
Cc1cccc(OCC(O)CN2CC3(C)CC2CC(C)(C)C3)c1 (stereo unspecified)	FXIa inh 1536 64
COc1ccc(CCN2C(=O)CSC2c2ccc(F)cc2)cc1 (stereo unspecified)	none (no result: FXIIa inh 1536, thrombin 1536, KLK5 inh, FXIa inh 1536, STAT3 activator)
COC(=O)c1[nH]c2ccc(C)cc2c1NC(=O)CN1CCCc2ccccc21	AHR act 57, STAT3 activator 135
Cc1ccc(Nc2ncnc(-n3cccc3)n2)cc1Cl	AHR act 57.9 (no result: STAT3 activator)
COc1ccc(C(=O)c2c3ccc(C(F)(F)F)cc3[n+]([O-])n2CCCN)cc1	AHR act 65 (no result: FXIIa inh 1536, thrombin 1536, KLK5 inh, FXIa inh 1536, STAT3 activator)
COc1ccc(NC(=O)c2oc3ccc(S(=O)(=O)N4CCC5(CC4)OCCO5)cc3c2C)cc1	KLK5 inh 100
CC(/C=N/NC(=O)c1cc(C(C)C)[nH]n1)=C\c1ccccc1	thrombin 1536 46
CCCCNC(=O)CSc1nc2cc3c(cc2c(=O)n1CCC(=O)NCCc1ccc(OC)c(OC)c1)OCO3	none
COc1ccc(NC(=O)c2ccc(NC(=O)c3ccco3)cc2)c(OC)c1	none (no result: FXIIa inh 1536, thrombin 1536, KLK5 inh, FXIa inh 1536, STAT3 activator)
Cc1c(C(=O)OC2CCCC2)[nH]c2c1C(=O)CC(c1ccco1)C2 (stereo unspecified)	AHR act 57.4
O=C(O)c1ccc(/C=N/Nc2nc3ccccc3[nH]2)cc1	none (no result: STAT3 activator)
Cc1nn(C(=O)c2ccc([N+](=O)[O-])cc2)c(C)c1Br	none (no result: STAT3 activator)
CC1CC(O)(Cc2ccccc2)C(C)CN1C (stereo unspecified)	none
CNC(=O)/C(=C\c1ccc2c(c1)OCO2)NC(=O)c1ccc(Br)cc1	none
COc1ccc2nc(SCC(=O)NCc3ccc(F)cc3)[nH]c2c1	none (no result: FXIIa inh 1536, thrombin 1536, KLK5 inh, FXIa inh 1536, STAT3 activator)
COc1ccc(Cl)cc1C(=O)NNC(=O)c1nn(C)c(=O)c2ccccc12	AHR act 66 (no result: FXIIa inh 1536, thrombin 1536, KLK5 inh, FXIa inh 1536, STAT3 activator)
CCCCNC(=O)C1CC(c2ccc(C(F)(F)F)cc2)=NO1 (stereo unspecified)	none (no result: STAT3 activator)
CC(C)(C)C(=O)Nc1cccc(-c2nc3ccccc3[nH]2)c1	AHR act 61
NCCCn1c(C(=O)c2cc(Cl)c(N)c(Cl)c2)c2ccccc2[n+]1[O-]	AHR act 72 (no result: FXIIa inh 1536, thrombin 1536, KLK5 inh, FXIa inh 1536, STAT3 activator)
Cc1cc(-c2ccc(S(=O)(=O)N(C)Cc3ccccc3)cc2)on1	none (no result: FXIIa inh 1536, thrombin 1536, KLK5 inh, FXIa inh 1536, STAT3 activator)
O=C(Nc1nnc(SCc2ccccn2)s1)C1CC(=O)N(c2ccc(F)cc2)C1 (stereo unspecified)	none (no result: FXIIa inh 1536, thrombin 1536, KLK5 inh, FXIa inh 1536, STAT3 activator)
O=C(NC(=S)N1CCCc2ccccc21)c1ccc([N+](=O)[O-])cc1	none
COC(=O)Cc1ccc(NC(=S)Nc2ccccn2)cc1	none (no result: KLK5 inh)
CC12C=CC3(O1)C(C(=O)N(c1cccnc1)C3C(=O)NC1CCCCC1)C2C(=O)Nc1ccccc1 (stereo unspecified)	KLK5 inh 72
Cc1nc(N/N=C\c2ccc3c(c2)OCO3)sc1C	AHR act 75 (no result: FXIIa inh 1536, thrombin 1536, KLK5 inh, FXIa inh 1536, STAT3 activator)
CCCC(C)NC1=NCCCCC1 (stereo unspecified)	KLK5 inh 55.8
COc1cc2c(cc1NC(=O)C(C)Sc1ccc(NC(C)=O)cc1)oc1ccccc12 (stereo unspecified)	none
O=C(O)Cc1sc(Nc2cccc3ccccc23)nc1-c1ccccc1	AHR act 61 (no result: FXIIa inh 1536, thrombin 1536, KLK5 inh, FXIa inh 1536, STAT3 activator)
CSc1ccc(C#N)cc1NC(=O)c1ccccc1	none
Cc1ccc(-c2cc(-c3ccccc3)no2)c(O)c1	none
O=C(c1cc2ccccc2oc1=O)N(Cc1ccccc1)Cc1ccc2c(c1)OCO2	STAT3 activator 134.9
CNC(=O)c1cc(NC(=O)CCn2nc(-c3ccc(C)cc3)c3ccccc3c2=O)ccc1OC	none (no result: STAT3 activator)
CCOc1nc2cnccc2n(CC(=O)Nc2cccc(C)c2C)c1=O	none (no result: FXIIa inh 1536, thrombin 1536, KLK5 inh, FXIa inh 1536, STAT3 activator)
CCn1c(=O)c(C(=O)Nc2ccc(C)cc2)c(O)c2ccccc21	none (no result: FXIIa inh 1536, thrombin 1536, KLK5 inh, FXIa inh 1536, STAT3 activator)
COc1ccc(/C=N/N=C2/NC(=O)C(c3ccccc3)(c3ccccc3)S2)cc1	none
CCOC(=O)Cn1c(=O)oc2cc(S(=O)(=O)NCCc3ccc(C)cc3)ccc21	thrombin 1536 56.9, KLK5 inh 57.8
Cc1ccc2nc(SCC(=O)NCc3cccs3)[nH]c2c1	AHR act 48.9
COc1ccc(CC(=O)N(C)Cc2ccc(Cl)cc2)cc1S(=O)(=O)N1CCOCC1	none (no result: FXIIa inh 1536, thrombin 1536, KLK5 inh, FXIa inh 1536, STAT3 activator)
Cc1ccc(CN2CCNC(=O)C2CC(=O)N(C)C2CCCCC2)cc1 (stereo unspecified)	none (no result: FXIIa inh 1536, thrombin 1536, KLK5 inh, FXIa inh 1536, STAT3 activator)
N/C(=N\OC(=O)c1ccc(F)cc1)c1ccc(Br)cc1	AHR act 52.2 (no result: KLK5 inh)
CC1C/C(=N/Nc2nc3ccccc3[nH]2)CC(C)(C)C1 (stereo unspecified)	AHR act 89
